In the library only some 2.5% were active in any assay of this set; here they are far more common.
MEKK3 PB1 HTS = raises or lowers MEK5 binding to the human MEKK3 PB1 domain | bead-based flow cytometry, Alexa488-MEK5 binding to MEKK3; actives lie on both sides; 0 = blocked by unlabeled MEK5, 100 = vehicle | 1.4% of 290,000 active | binding response (% of control), % at 10 µM | AID 1529;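 active means binding response more than 3 SD above or below the average of its plate-row segment, actives on both sides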;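 further: Alexa488 bead fluorescence after subtracting the streptavidin-only scavenger bead signal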
Target sequence (Q99759 whole entry, looked up, the tested form may be a part): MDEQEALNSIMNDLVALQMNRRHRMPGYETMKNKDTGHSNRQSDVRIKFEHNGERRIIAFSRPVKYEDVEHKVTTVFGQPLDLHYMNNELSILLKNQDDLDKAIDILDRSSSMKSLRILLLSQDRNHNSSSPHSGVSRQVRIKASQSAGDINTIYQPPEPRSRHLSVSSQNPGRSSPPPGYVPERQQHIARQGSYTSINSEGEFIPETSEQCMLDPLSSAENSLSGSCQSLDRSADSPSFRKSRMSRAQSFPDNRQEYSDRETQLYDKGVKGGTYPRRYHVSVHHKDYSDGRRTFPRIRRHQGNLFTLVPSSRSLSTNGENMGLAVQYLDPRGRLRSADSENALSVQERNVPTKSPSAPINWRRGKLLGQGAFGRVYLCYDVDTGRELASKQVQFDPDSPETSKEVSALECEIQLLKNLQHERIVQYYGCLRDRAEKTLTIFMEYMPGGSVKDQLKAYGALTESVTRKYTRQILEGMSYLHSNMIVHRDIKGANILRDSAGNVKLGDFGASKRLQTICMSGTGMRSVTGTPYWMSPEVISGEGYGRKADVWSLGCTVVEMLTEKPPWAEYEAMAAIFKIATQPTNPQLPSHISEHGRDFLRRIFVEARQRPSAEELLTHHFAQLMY
Efflux pump inh = antifungal efflux pump inhibition, Nile Red retention. S. cerevisiae Candida pump triplex. 0.44% of 330,000 active. inhibition, % at 10 µM;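 active means plate passing quality check with inhibition over a set limit, or well fluorescence over plate mean plus 4 SD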;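 further: Nile Red retained in pooled yeast measured as flow cytometry median fluorescence; higher means more Nile Red kept so more efflux inhibition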
ABCG2 inh = blocks JC-1 efflux by human ABCG2 transporter; AID 1325; 0.1% of 190,000 active; inhibition, % at 6.6 µM; Q9UNQ0; IgMXP3 cells, flow cytometry;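 active means inhibition above 80%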
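System: two drug-resistant human cell lines, ABCG2 and ABCB1; controls: nicardipine high and DMSO low controls; times: 10 min exposure at 25 °C with rotation, no wash; detection: flow cytometry of retained JC-1 fluorescence; read-out basis: percent efflux inhibition, scaled nicardipine 100% to DMSO 0%; doses: one concentration, 6.6 µM final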
MEKK2 mut-MEK5 = signal of MEK5 binding to mutant human MEKK2 PB1 domain; AID 1530; bead flow cytometry, Alexa488-MEK5 binding to MEKK2 mutant; percent response, % at 10 µM; 0.35% of 290,000 active; in the data active means percent response above about 24%, passing the limit was not always enough
ABCB1 block = blocks JC-1 efflux by human ABCB1 transporter | CCRF-Adr cells, flow cytometry | inhibition, % at 6.6 µM | 0.067% of 190,000 active | AID 1326; in the data active means inhibition above about 40%;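 further: higher value means more JC-1 retained so stronger ABCB1 efflux block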
MEKK2wt PB1 HTS = raises or lowers MEK5 binding to wildtype human MEKK2 PB1 domain | 1.1% of 290,000 active | Q9Y2U5 | bead flow cytometry, Alexa488-MEK5 binding to MEKK2 WT; actives lie on both sides | AID 1531 | binding response (% of control), % at 10 µM; in the data active means binding response below about 67% or above about 130%
MEKK2wt confirm = raises or lowers MEK5 binding to wildtype human MEKK2, retest; 2.4% of 5,900 active; binding response (% of control), % at 10 µM; bead flow cytometry, Alexa488-MEK5 binding to MEKK2 WT; actives lie on both sides; shares compounds with MEKK3 PB1 HTS; in the data active means binding response below about 16% or above about 210%; inactive means in between
MEKK2mut-MEK5 = signal of MEK5 binding to mutant human MEKK2, retest; bead flow cytometry, Alexa488-MEK5 binding to MEKK2 mutant; shares compounds with MEKK3 PB1 HTS; percent response, % at 10 µM; 2% of 5,900 active; AID 1893; in the data active means percent response mostly above about 71%, no sharp cut-off; inactive means mostly below about 38%;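 further: higher means compound restores mutant binding toward wildtype level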
MEKK3 confirm = MEKK3-MEK5 PB1 inhibition, single concentration confirmation | shares compounds with MEKK3 PB1 HTS | bead flow cytometry, Alexa488-MEK5 binding to MEKK3; stronger effect = lower value | binding response (% of control), % at 10 µM | 1.8% of 5,900 active;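 active means binding response below 72% of control, or above a set upper limit, though filed actives all read lower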
Hits are given with their value; [ ] = dose if it differs, or a comment.

Screening CCOC(=O)C1CCN(C(=O)COc2ccc(Cl)cc2)CC1 returned MEKK3 PB1 HTS inactive, Efflux pump inh inactive, ABCG2 inh inactive, MEKK2 mut-MEK5 inactive, ABCB1 block inactive and MEKK2wt PB1 HTS inactive.
Screening Cn1c(=O)c2ncn(CC(=O)N/N=C/C=C/c3ccccc3)c2n(C)c1=O returned MEKK3 PB1 HTS inactive, Efflux pump inh inactive, ABCG2 inh inactive, MEKK2 mut-MEK5 inactive, ABCB1 block inactive and MEKK2wt PB1 HTS inactive.
`O=C(O)COCC(=O)NCc1nc(-c2ccc(C(F)(F)F)cc2)no1` gave MEKK3 PB1 HTS inactive, Efflux pump inh inactive, MEKK2 mut-MEK5 inactive and MEKK2wt PB1 HTS inactive.
`Cc1ccccc1NC(NC(=O)c1cccnc1)C(Cl)(Cl)Cl` (centres undefined) gave MEKK3 PB1 HTS 132.0, Efflux pump inh inactive, ABCG2 inh inactive, MEKK2 mut-MEK5 inactive, ABCB1 block inactive, MEKK2wt PB1 HTS inactive, MEKK2wt confirm inactive, MEKK2mut-MEK5 inactive and MEKK3 confirm inactive.
For Cc1ccc(NC(=O)CCCCCNS(=O)(=O)c2ccc(C)cc2)cc1 the results were MEKK3 PB1 HTS inactive, Efflux pump inh inactive, ABCG2 inh inactive, MEKK2 mut-MEK5 inactive, ABCB1 block inactive and MEKK2wt PB1 HTS inactive.
`CCN(CC)c1ccc(C=O)c(OC)c1` gave MEKK3 PB1 HTS inactive, Efflux pump inh inactive, ABCG2 inh inactive, MEKK2 mut-MEK5 inactive, ABCB1 block inactive and MEKK2wt PB1 HTS inactive.
`Cc1ccc(S(=O)(=O)n2c3ccc(Cl)cc3c3nc(C)sc32)cc1` gave MEKK3 PB1 HTS 150, ABCG2 inh inactive, MEKK2 mut-MEK5 inactive, ABCB1 block inactive, MEKK2wt PB1 HTS inactive, MEKK2wt confirm inactive, MEKK2mut-MEK5 inactive and MEKK3 confirm inactive.
Screening O=C1CCC([N+](=O)[O-])C(c2cc(Br)ccc2F)N1 (centres undefined) returned MEKK3 PB1 HTS inactive, Efflux pump inh inactive, MEKK2 mut-MEK5 inactive and MEKK2wt PB1 HTS inactive.
For Cc1ccnc(NC(=O)CCC(=O)N(CC(=O)NC2CCCCC2)C2CCCC2)c1 the results were MEKK3 PB1 HTS inactive, Efflux pump inh inactive, MEKK2 mut-MEK5 inactive and MEKK2wt PB1 HTS inactive.
Screening Cc1ccsc1C(=O)Nc1ccc2c(c1)OCCO2 returned MEKK3 PB1 HTS 138.0, Efflux pump inh inactive, ABCG2 inh inactive, MEKK2 mut-MEK5 inactive, ABCB1 block inactive, MEKK2wt PB1 HTS inactive, MEKK2wt confirm inactive, MEKK2mut-MEK5 inactive and MEKK3 confirm inactive.
For O/N=C\c1cccn1-c1ccc(Br)cc1 the results were MEKK3 PB1 HTS inactive, Efflux pump inh inactive, ABCG2 inh inactive, MEKK2 mut-MEK5 inactive, ABCB1 block inactive and MEKK2wt PB1 HTS inactive.
`Cc1nc2ccccc2c2oc(C(=O)N3CCN(c4ccc([N+](=O)[O-])cc4)CC3)cc12` gave MEKK3 PB1 HTS inactive, Efflux pump inh inactive, MEKK2 mut-MEK5 inactive and MEKK2wt PB1 HTS inactive.
Cc1ccc(/C=N/NC(=O)c2cccc([N+](=O)[O-])c2)o1 was read as MEKK3 PB1 HTS 133.0, Efflux pump inh inactive, ABCG2 inh inactive, MEKK2 mut-MEK5 inactive, ABCB1 block inactive, MEKK2wt PB1 HTS inactive, MEKK2wt confirm inactive, MEKK2mut-MEK5 inactive and MEKK3 confirm inactive.
Screening CC(=O)Nc1ccc(S(=O)(=O)Nc2cccc(NC(=O)c3ccco3)c2)cc1 returned MEKK3 PB1 HTS 45[inhibitor], Efflux pump inh inactive, ABCG2 inh inactive, MEKK2 mut-MEK5 inactive, ABCB1 block inactive, MEKK2wt PB1 HTS inactive, MEKK2wt confirm inactive, MEKK2mut-MEK5 inactive and MEKK3 confirm inactive.
For CCCCOC(=O)c1ccc(NC(=O)c2ccccc2OC)cc1 the results were MEKK3 PB1 HTS 136.0, Efflux pump inh inactive, ABCG2 inh inactive, MEKK2 mut-MEK5 inactive, ABCB1 block inactive, MEKK2wt PB1 HTS inactive, MEKK2wt confirm inactive, MEKK2mut-MEK5 inactive and MEKK3 confirm inactive.
For Cc1cccc(OCC(O)CN2CCN(c3ccccn3)CC2)c1C (centres undefined) the results were MEKK3 PB1 HTS inactive, Efflux pump inh inactive, MEKK2 mut-MEK5 inactive and MEKK2wt PB1 HTS inactive.
CCOc1nc(Nc2ccc(OC)c(Cl)c2)nc(N2CCN(c3ccc(OC)cc3)CC2)n1 was read as MEKK3 PB1 HTS 79.0[inhibitor], Efflux pump inh inactive, ABCG2 inh inactive, MEKK2 mut-MEK5 33.0, ABCB1 block inactive, MEKK2wt PB1 HTS inactive, MEKK2wt confirm inactive, MEKK2mut-MEK5 inactive and MEKK3 confirm inactive.
For CCCn1nc(C(=O)OCC(=O)c2ccc3c(c2)NC(=O)CO3)c2ccccc2c1=O the results were MEKK3 PB1 HTS 132.0, Efflux pump inh inactive, ABCG2 inh inactive, MEKK2 mut-MEK5 inactive, ABCB1 block inactive, MEKK2wt PB1 HTS inactive, MEKK2wt confirm inactive, MEKK2mut-MEK5 inactive and MEKK3 confirm inactive.
Cc1ccc(-c2noc(CCC(=O)NC3CC3)n2)cc1 was read as MEKK3 PB1 HTS inactive, Efflux pump inh inactive, MEKK2 mut-MEK5 inactive and MEKK2wt PB1 HTS inactive.
`Fc1ccccc1NC(=S)N1CCN(Cc2ccc3c(c2)OCO3)CC1` gave MEKK3 PB1 HTS 136, Efflux pump inh inactive, ABCG2 inh inactive, MEKK2 mut-MEK5 inactive, ABCB1 block inactive, MEKK2wt PB1 HTS inactive, MEKK2wt confirm inactive, MEKK2mut-MEK5 inactive and MEKK3 confirm inactive.
Screening CCN(CC)CCCNC(=O)c1cc2c(-c3ccc(Cl)cc3)nn(C)c2s1 returned MEKK3 PB1 HTS 122, Efflux pump inh inactive, ABCG2 inh inactive, MEKK2 mut-MEK5 29, ABCB1 block inactive, MEKK2wt PB1 HTS 218, MEKK2wt confirm inactive, MEKK2mut-MEK5 inactive and MEKK3 confirm inactive.
Screening CCN(CC)S(=O)(=O)c1cc(C(=O)Nc2cc(Cl)ccc2N2CCN(C)CC2)ccc1Cl returned MEKK3 PB1 HTS inactive, Efflux pump inh inactive, ABCG2 inh inactive, MEKK2 mut-MEK5 inactive, ABCB1 block inactive, MEKK2wt PB1 HTS 161, MEKK2wt confirm inactive, MEKK2mut-MEK5 inactive and MEKK3 confirm inactive.
`NC(=O)CCN1CCCCC1` gave MEKK3 PB1 HTS inactive, Efflux pump inh inactive, ABCG2 inh inactive, MEKK2 mut-MEK5 inactive, ABCB1 block inactive and MEKK2wt PB1 HTS inactive.

High-throughput results: PubChem BioAssay, NMMLSC
